PMI activator: activators of human PMI, primary screen, biochemical, fluorescence intensity, near-Km mannose 6-phosphate; 190,000 compounds, 0.005% hits; Mannose-6-phosphate isomerase (Homo sapiens), P34949; purified human PMI, coupled resazurin fluorescence, 20 min; active compounds read high; 1 = vehicle control, 0 substrate-free wells; activation factor at 20 µM;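 active means activation factor of 2 or more at 20 µM, relative to plate controls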
Target sequence (P34949 whole entry, looked up): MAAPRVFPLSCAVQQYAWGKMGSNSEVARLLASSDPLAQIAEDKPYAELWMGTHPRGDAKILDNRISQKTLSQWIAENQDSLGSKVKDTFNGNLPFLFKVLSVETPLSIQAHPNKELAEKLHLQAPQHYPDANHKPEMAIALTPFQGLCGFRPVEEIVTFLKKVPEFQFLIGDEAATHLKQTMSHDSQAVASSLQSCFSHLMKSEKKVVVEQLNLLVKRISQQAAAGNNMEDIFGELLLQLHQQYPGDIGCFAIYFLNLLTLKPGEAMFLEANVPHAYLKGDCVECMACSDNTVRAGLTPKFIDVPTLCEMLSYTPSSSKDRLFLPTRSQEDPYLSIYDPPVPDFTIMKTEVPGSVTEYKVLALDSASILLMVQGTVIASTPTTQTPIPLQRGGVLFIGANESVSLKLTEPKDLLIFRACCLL
G6PDH CS: L. mesenteroides G6PDH inhibitors, counter-screen for G6PDH-coupled screening assays, biochemical, Leuconostoc mesenteroides enzyme; glucose-6-phosphate dehydrogenase [Leuconostoc mesenteroides]; Purified L. mesenteroides G6PDH, diaphorase/resazurin coupled fluorescence, 45 min; inhibition, % at 5 µM; 200,000 compounds, 0.12% hits; in the data active means inhibition above about 50%
ROMK primary: ROMK potassium channel modulators, primary screen, cell-based, thallium flux, MLSMR library. AID 1918, 2009. B-score at 10 µM. ATP-sensitive inward rectifier potassium channel 1 (Homo sapiens), P48048. Tet-inducible ROMK, thallium flux fluorescence; actives lie on both sides. 130,000 compounds, 2% hits;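 active means signal ratio slope over the read window, or its plate-corrected B-score, at least 3 SD from the plate mean, either direction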;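 further: B-score of the F/F0 ratio slope over 7 to 12 s after thallium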
Diaph act CS: compounds boosting diaphorase resazurin reduction – biochemical, uHTS, resorufin fluorescence, counter-screen for diaphorase-coupled primary assays, primary screen; Diaphorase/resazurin coupled assay, 16 min; active compounds read high; 1 = vehicle wells, 0 = NADH-free wells; activation factor at 20 µM; 190,000 compounds, 0.005% hits; AID 1229, 2008;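 active means diaphorase activity raised at least twofold by the compound at 20 µM; inactive means activation factor below 2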
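Material: purified diaphorase enzyme from Clostridium kluyveri; Also added: 0.114 mM NADH and 0.1 mM resazurin, final amounts; Doses: single compound dose of 20 µM, 1% DMSO final; Times: 16 min enzyme reaction, ambient temperature; Detection: resorufin fluorescence, excitation 544 nm, emission 590 nm; Measure: increased resorufin signal from activators or reducing compounds.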
PMI act satM6P: human PMI activators, high substrate, primary screen, biochemical, fluorescence intensity, near-saturating mannose 6-phosphate | activation factor at 20 µM | 190,000 compounds, 0.34% hits | coupled PMI enzyme assay, resazurin fluorescence, 20 min; active compounds read high; 1 = untreated enzyme, 0 = substrate-free blank | Mannose-6-phosphate isomerase (Homo sapiens), P34949;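 active means activation factor of 2 or more at 20 µM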
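Test system: human PMI in coupled enzyme assay; Input: PMI at 15 ng/mL final; Medium: HEPES buffer, pH 7.4; Schedule: 20 min incubation at room temperature; Technique: resorufin fluorescence at Ex 544/Em 590 nm; Compound: 20 µM single dose; Probe or stimulus: Near-saturating mannose-6-phosphate, 1.0 mM.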
Diaph inh CS: diaphorase inhibitors and chemical oxidizers, primary screen, counter-screen for diaphorase-coupled primary assays, biochemical, uHTS, resorufin fluorescence. 190,000 compounds, 0.69% hits. inhibition, % at 20 µM. diaphorase resazurin-to-resorufin fluorescence, NADH, 16 min; bacterial (C. kluyveri) enzyme, not human;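 active means primary screen inhibition at 20 µM above a set limit, cut at about 50% in these data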
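Assay system: diaphorase enzyme from Clostridium kluyveri. Quantity: enzyme working solution with 0.14 U/mL diaphorase. Schedule: reaction incubation of 16 min at room temperature. Technique: resorufin fluorescence, excitation 544 nm, emission 590 nm. Controls: No-NADH positive control and DMSO neutral control.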
ROMK hit retest: ROMK channel modulator hit retest, confirmation, cell-based, thallium flux, duplicate, resupplied hits. shares compounds with ROMK primary. fluorescence ratio; active compounds read low. normalized thallium flux (F/F0 slope) at 10 µM. 3,000 compounds, 54% hits;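 active means Flux at 10 µM at least 3 SD below or above vehicle control mean in one or both replicates; inconclusive means no clear call, values can overlap the other calls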
Hits are given with their value; n = inactive; u = inconclusive; x = not tested or not shown. Shown are actives, neighbours in structure and some others; about 2.2% of the full set was active somewhere.

SMILES | PMI activator | G6PDH CS | ROMK primary | Diaph act CS | PMI act satM6P | Diaph inh CS | ROMK hit retest
CCC(OCC(O)CN1CCN(CCN2C(=O)c3cccc4cccc(c34)C2=O)CC1)c1ccccc1 (centres undefined) | n | n | -3.6 | n | n | n | 0.059
CC1C(=O)C(C)C(c2ccc([N+](=O)[O-])cc2)NC1c1ccc([N+](=O)[O-])cc1 (centres undefined) | x | n | n | x | x | x | x
COc1ccc(C)cc1S(=O)(=O)N(C)CC(=O)N1CCN(c2ccccc2)CC1 | n | n | n | n | n | n | x
O=C(CCNC(=O)Cn1ccc2ccccc2c1=O)NCc1ccccn1 | n | n | n | n | n | n | x
CN(C)CCCN=C(NO)c1ccc(Cl)cc1Cl | x | x | n | x | x | x | x
CN1CCN(/N=C/c2cccc(Cl)c2Cl)CC1 | n | n | n | n | n | n | x
O=C(/C(=C/c1ccncc1)n1ccnc1)c1ccc(Cl)cc1Cl | x | x | -7.9 | x | x | x | 0.03
O=C(NC1CCCCCC1)c1cc(S(=O)(=O)N2CCCCC2)ccc1N1CCOCC1 | n | n | -3.2 | n | n | n | 0.061
COc1ccc(CCNC(=O)CN2CCC(C(N)=O)CC2)cc1 | n | n | x | n | n | n | n
Cc1ccc(NC(=O)CSC(C)C(=O)NCCc2ccccn2)cc1 (centres undefined) | n | n | -2.76 | n | n | n | n
Cc1ccc(NC(=O)CCc2ccc(S(=O)(=O)N3CCOCC3)cc2)c(C)c1 | n | n | 3.23 | n | n | n | n
CCCCOC(=O)CSC1=C(C#N)C(c2cccnc2)C(C(=O)OCC)=C(c2ccccc2)N1 (centres undefined) | n | n | -3.4 | n | n | n | 0.067
CN(C)S(=O)(=O)c1ccc(NC(=O)COC(=O)CC2CC3CCC2C3)cc1 (centres undefined) | n | n | n | n | n | n | x
Cc1noc(C)c1COC(=O)c1ccc2c(c1)S(=O)(=O)c1ccccc1C2=O | n | n | x | n | n | n | n
CCCN(CCC)C(=O)c1cc2c(=O)[nH]c3ccc(C)cc3c2s1 | n | n | -4.2 | n | n | n | n
O=c1[nH]c2cccnc2n1-c1cccc([N+](=O)[O-])c1 | x | x | n | x | x | x | x
Cn1c(SCC(=O)NCc2ccc(F)cc2)nc2c([nH]c3ccccc32)c1=O | n | n | n | n | n | n | x
CN1CCN(C(=O)c2ccc3c(=O)n(-c4ccc(F)cc4)c(=S)[nH]c3c2)CC1 | n | n | n | n | n | n | x
O=C(N/N=C/C=C/c1ccccc1)c1n[nH]c2c1CCC2 | n | n | 3.96 | n | n | n | n
CC(C)NC(=S)N/N=C1\CCCc2ccccc21 | n | n | n | n | n | n | x
CCc1cc(C(=O)c2ccccc2OC)c(N)s1 | n | n | x | n | n | n | x
CC1=CC(C)(C)N(S(=O)(=O)c2ccc(F)cc2)c2ccccc21 | n | n | n | n | n | n | x
Cc1ccc(OC(C)C(=O)N=Nc2c(O)[nH]c3ccc([N+](=O)[O-])cc23)cc1 (centres undefined) | n | n | n | n | n | n | x
CCCNCc1cc(OC)c(OCc2ccccc2)cc1Br | n | n | n | n | n | n | x
Cc1cc(NC(=O)c2ccccc2[N+](=O)[O-])ccc1Br | n | n | n | n | n | n | x
SMILES | PMI activator | G6PDH CS | ROMK primary | Diaph act CS | PMI act satM6P | Diaph inh CS | ROMK hit retest
COCCCN(C(=S)Nc1c(C)cc(C)cc1C)C(C)c1ccccn1 (centres undefined) | n | n | n | n | n | n | x
COC(=O)c1ccccc1NC(=O)CSc1nccc(C)n1 | x | n | n | x | x | x | x
CC(/C=N/NC(=O)c1n[nH]c2c1CCC2)=C\c1ccccc1 | n | n | 5.51 | n | n | n | n
COc1cccc(/C(O)=C/c2nc3ccc(C(=O)NCCc4ccc(Cl)cc4)cc3[nH]c2=O)c1 | n | n | x | n | n | n | x
COc1ccc2c(c1)c1ccccc1n2C | n | n | n | n | n | n | x
c1ccc2c(-c3ccncc3)c[nH]c2c1 | n | n | 4 | n | n | n | n
CCOc1ccccc1CN1CCN(CC2=Cc3cc(OC)ccc3OC2)CC1CCO (centres undefined) | x | x | x | x | x | x | 0.067
CC(=O)c1ccc2cccc3c2c1N=CN3C | n | n | x | n | n | n | 0.049
CCn1c(/C=C/c2c(C)[nH]c3ccccc23)nc2ccccc2c1=O | n | n | x | n | n | n | 0.047
Cn1c(=O)c2cc3ccccc3nc2n(C)c1=O | x | x | -5.07 | x | x | x | u
CC1CCN(C(C(=O)NC2CCCCC2)c2cc3c(cc2[N+](=O)[O-])OCO3)CC1 (centres undefined) | n | n | -3.06 | n | n | n | 0.06
COc1ccc(S(=O)(=O)C(C#N)c2nc3ccccc3nc2N2CCCC(C)C2)cc1 (centres undefined) | n | n | x | n | n | n | x
CC(C)CC(=O)N=C1SC2CS(=O)(=O)CC2N1Cc1ccccc1 (centres undefined) | n | n | x | n | n | n | x
NC1=NC2=C(CCCC2)C2(CCCCC2)S1 | n | n | -3.1 | n | n | n | 0.064
CCc1ccc(NC(=O)C(C)OC(=O)c2cc(=O)[nH]c3ccc(S(=O)(=O)Nc4ccc(F)cc4)cc23)cc1 (centres undefined) | n | n | n | n | n | n | x
C=CCn1c(N2CCOCC2)nc2c1c(=O)[nH]c(=O)n2C | n | n | n | n | n | n | x
C=CCc1ccccc1OCC(O)CN1CCN(c2ccc(C)cc2)CC1 (centres undefined) | n | n | -2.6 | n | n | n | 0.056
CCSc1cc(C2C(C(=O)OC)=C(C)NC3=C2C(=O)CCC3)c(C)o1 (centres undefined) | n | n | x | n | 2.1 | n | x
CCc1nnc(NS(=O)(=O)c2ccc(N/C=C/C(=O)c3ccc(OC)cc3)cc2)s1 | n | n | 4.1 | n | n | n | n
